Assay results reported in ChEMBL document CHEMBL4359823, “Switching on the activity of 1,5-diaryl-pyrrole derivatives against drug-resistant ESKAPE bacteria: Structure-activity relationships and mode of action studies” (Eur J Med Chem, 2019).
Values after ≈ are worked out from the molar mass of the structure shown.

How the values were obtained:
Klebsiella pneumoniae = test: Antibacterial activity against Klebsiella pneumoniae M6 measured after overnight incubation by microbroth dilution method; assay type: functional
How it was run: (§1)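 Microbroth dilution MIC. Compound DMSO stocks were diluted in water as a 2-fold series. Overnight TSB cultures were back-diluted to OD 0.01 and mixed 1:1 with compound. Plates were incubated overnight at 37 °C. MIC was the lowest concentration without visible growth (<0.1 OD600), run in duplicate.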

Enterococcus faecium = test: Antibacterial activity against Enterococcus faecium NCTC12204 assessed as generation of drug resistance at 2 times MIC measured after 48 hrs by agar-based microbroth dilution method
Staphylococcus aureus [1] = test: Antibacterial activity against Staphylococcus aureus NCTC13616 assessed as generation of drug resistance at 2 times MIC measured after 48 hrs by agar-based microbroth dilution method; assay type: functional
How it was run: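 Agar method: exponentially growing bacteria, in known numbers, plated on agar with doubling compound concentrations at and above the MIC; incubated 48 hours. Colonies growing above the MIC were picked and re-tested by microbroth MIC for raised resistance. Resistance frequency reported at 2xMIC.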

Enterococcus faecalis [2] = test: Antibacterial activity against vancomycin resistant Enterococcus faecalis NCTC12201 measured after overnight incubation by microbroth dilution method; assay type: functional
How it was run: (§2)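 Microbroth dilution: DMSO stocks diluted in water, 2-fold series. Overnight TSB cultures back-diluted to OD 0.01 and mixed 1:1 with compound. Incubated overnight at 37 °C; MIC taken as lowest concentration without visible growth (<0.1 OD600). Run in duplicate; matching DMSO levels checked for effect on growth.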

Staphylococcus aureus [3] = test: Antibacterial activity against methicillin resistant Staphylococcus aureus NCTC13277 measured after overnight incubation by microbroth dilution method; assay type: functional; how it was run: as §2
Acinetobacter baumannii = test: Antibacterial activity against Acinetobacter baumannii ATCC 17978 measured after overnight incubation by microbroth dilution method; assay type: functional; how it was run: as §1
Staphylococcus aureus [4] = test: Antibacterial activity against methicillin sensitive Staphylococcus aureus NCTC 6571 measured after overnight incubation by microbroth dilution method; assay type: functional; how it was run: as §2
Topoisomerase IV = Topoisomerase IV (Staphylococcus aureus, UniProt P0C1S7+P0C1U9); test: Inhibition of Staphylococcus aureus topoisomerase-4 expressed in Escherichia coli assessed as relaxation of pBR322 substrate measured after 30 mins by agarose gel electrophoresis
Escherichia coli = test: Antibacterial activity against Escherichia coli NCTC12923 measured after overnight incubation by microbroth dilution method; assay type: functional; how it was run: as §1
Staphylococcus aureus [5] = test: Antibacterial activity against methicillin resistant Staphylococcus aureus NCTC13616 measured after overnight incubation by microbroth dilution method; assay type: functional; how it was run: as §2
[6] = Inhibition of Staphylococcus aureus DNA gyrase subunit A2B2 using relaxed pBR322 DNA as substrate measured after 30 mins in presence of ATP by ethidium bromide-based gel electrophoresis
How it was run: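 Supercoiling assay with S. aureus wild-type or S84L gyrase and relaxed pBR322, with or without varying compound, at 37 °C for 30 min. The reaction was stopped with STEB and extracted with chloroform:isoamyl alcohol (24:1). The aqueous phase was run on a 1% agarose gel and the supercoiled band quantified. IC50 came from at least three independent replicates.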

Enterococcus faecalis [7] = test: Antibacterial activity against vancomycin sensitive Enterococcus faecalis NCTC775 measured after overnight incubation by microbroth dilution method; assay type: functional; how it was run: as §2
Enterococcus faecalis [8] = test: Antibacterial activity against vancomycin resistant Enterococcus faecalis NCTC12204 measured after overnight incubation by microbroth dilution method; assay type: functional; how it was run: as §2
Staphylococcus aureus [9] = test: Antibacterial activity against methicillin-sensitive Staphylococcus aureus ATCC 9144 measured after overnight incubation by microbroth dilution method; assay type: functional; how it was run: as §2
Staphylococcus aureus [10] = test: Antibacterial activity against methicillin-resistant Staphylococcus aureus EMRSA15 measured after overnight incubation by microbroth dilution method; assay type: functional; how it was run: as §2
Staphylococcus aureus [11] = test: Antibacterial activity against methicillin-resistant Staphylococcus aureus MRSA252 measured after overnight incubation by microbroth dilution method; assay type: functional; how it was run: as §2

Chain of Topoisomerase IV (P0C1U9 whole entry): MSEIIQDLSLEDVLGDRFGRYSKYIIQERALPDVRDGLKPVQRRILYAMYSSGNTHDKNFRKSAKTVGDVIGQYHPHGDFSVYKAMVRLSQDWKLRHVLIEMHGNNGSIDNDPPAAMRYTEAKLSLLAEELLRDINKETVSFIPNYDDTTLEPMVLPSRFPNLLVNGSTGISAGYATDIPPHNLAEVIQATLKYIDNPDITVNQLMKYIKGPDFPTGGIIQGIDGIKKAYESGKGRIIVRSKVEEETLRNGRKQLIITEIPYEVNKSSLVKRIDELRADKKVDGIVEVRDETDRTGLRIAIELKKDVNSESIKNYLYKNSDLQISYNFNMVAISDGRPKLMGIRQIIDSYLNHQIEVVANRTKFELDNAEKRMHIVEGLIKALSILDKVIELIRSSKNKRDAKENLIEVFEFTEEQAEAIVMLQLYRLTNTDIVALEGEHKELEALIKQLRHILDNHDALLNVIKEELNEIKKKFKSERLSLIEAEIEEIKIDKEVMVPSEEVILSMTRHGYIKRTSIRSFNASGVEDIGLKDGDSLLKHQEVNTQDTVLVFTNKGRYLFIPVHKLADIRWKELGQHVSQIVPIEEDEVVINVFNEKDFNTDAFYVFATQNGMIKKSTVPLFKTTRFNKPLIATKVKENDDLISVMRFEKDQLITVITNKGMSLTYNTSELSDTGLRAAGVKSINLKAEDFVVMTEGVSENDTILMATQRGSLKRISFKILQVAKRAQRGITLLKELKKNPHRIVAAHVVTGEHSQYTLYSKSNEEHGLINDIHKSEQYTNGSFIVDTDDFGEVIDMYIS
Chain of Topoisomerase IV (P0C1S7 whole entry): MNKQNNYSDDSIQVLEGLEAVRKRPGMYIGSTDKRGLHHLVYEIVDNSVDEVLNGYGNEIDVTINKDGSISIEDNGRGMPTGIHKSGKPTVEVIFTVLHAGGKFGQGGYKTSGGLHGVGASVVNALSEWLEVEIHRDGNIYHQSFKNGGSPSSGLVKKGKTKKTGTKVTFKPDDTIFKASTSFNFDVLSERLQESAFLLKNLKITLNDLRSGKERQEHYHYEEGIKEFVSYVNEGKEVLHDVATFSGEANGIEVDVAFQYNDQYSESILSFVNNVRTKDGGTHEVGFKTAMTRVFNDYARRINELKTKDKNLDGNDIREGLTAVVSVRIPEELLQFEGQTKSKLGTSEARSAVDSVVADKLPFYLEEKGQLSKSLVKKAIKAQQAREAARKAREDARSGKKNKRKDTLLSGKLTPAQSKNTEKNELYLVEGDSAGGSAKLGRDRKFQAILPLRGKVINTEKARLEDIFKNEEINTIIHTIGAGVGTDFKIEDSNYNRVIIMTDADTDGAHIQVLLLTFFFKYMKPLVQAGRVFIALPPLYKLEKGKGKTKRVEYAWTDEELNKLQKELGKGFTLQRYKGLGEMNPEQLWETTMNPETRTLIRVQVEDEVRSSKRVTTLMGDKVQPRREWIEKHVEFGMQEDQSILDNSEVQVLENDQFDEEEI

Work on `C[C@H]1COc2c(N3CCN(C)CC3)c(F)cc3c(=O)c(C(=O)O)cn1c23.C[C@H]1COc2c(N3CCN(C)CC3)c(F)cc3c(=O)c(C(=O)O)cn1c23.O` [LEVOFLOXACIN] yielded an MIC (Klebsiella pneumoniae) of 0.12 µg/mL, an Activity (Enterococcus faecium) of 7.08e-06 and an Activity (Staphylococcus aureus [1]) of 1.87e-05. The MIC (Enterococcus faecalis [2]) was 1 µg/mL, the MIC (Staphylococcus aureus [3]) was 8 µg/mL and the MIC (Acinetobacter baumannii) was 0.12 µg/mL. For the same compound, the MIC (Staphylococcus aureus [4]) was 0.12 µg/mL, the IC50 (Topoisomerase IV) was 9.85 µM and the MIC (Escherichia coli) was under 0.12 µg/mL. It also gave an MIC (Staphylococcus aureus [5]) of 8 µg/mL, an IC50 [6] of 8.71 µg/mL and an MIC (Enterococcus faecalis [7]) of 1 µg/mL. The MIC (Enterococcus faecalis [8]) was 0.5 µg/mL.

`Cc1cc(CNCCc2ccccc2)c(C)n1-c1ccc(Cl)cc1` showed an MIC (Staphylococcus aureus [9]) of 32 µg/mL (≈ 94.4 µM), an MIC (Staphylococcus aureus [10]) of 32 µg/mL (≈ 94.4 µM) and an MIC (Enterococcus faecalis [2]) of 16 µg/mL (≈ 47.2 µM). It also gave an MIC (Staphylococcus aureus [11]) of 32 µg/mL (≈ 94.4 µM), an MIC (Enterococcus faecalis [7]) of 32 µg/mL (≈ 94.4 µM) and an MIC (Enterococcus faecalis [8]) of 8 µg/mL (≈ 23.6 µM).

`Cc1cc(CNCc2ccc(Cl)cc2)c(C)n1-c1ccc(Cl)cc1` gave an MIC (Staphylococcus aureus [9]) of 32 µg/mL (≈ 89.1 µM), an MIC (Staphylococcus aureus [10]) of 32 µg/mL (≈ 89.1 µM) and an MIC (Enterococcus faecalis [2]) of 16 µg/mL (≈ 44.5 µM). It also gave an MIC (Staphylococcus aureus [11]) of 32 µg/mL (≈ 89.1 µM), an MIC (Enterococcus faecalis [7]) of 32 µg/mL (≈ 89.1 µM) and an MIC (Enterococcus faecalis [8]) of 8 µg/mL (≈ 22.3 µM).

With `Cc1cc(CNC2C3CC4CC(C3)CC2C4)c(C)n1-c1ccc(Cl)cc1` (stereo unspecified) the MIC (Staphylococcus aureus [9]) was 128 µg/mL (≈ 347 µM), the MIC (Staphylococcus aureus [10]) was over 128 µg/mL and the MIC (Enterococcus faecalis [2]) was 128 µg/mL (≈ 347 µM). It also gave an MIC (Staphylococcus aureus [11]) of 128 µg/mL (≈ 347 µM), an MIC (Enterococcus faecalis [7]) of 128 µg/mL (≈ 347 µM) and an MIC (Enterococcus faecalis [8]) of 64 µg/mL (≈ 173 µM).
